Data published in ChEMBL document CHEMBL1130216, “Design, synthesis, and dopamine receptor modulating activity of diketopiperazine peptidomimetics of L-prolyl-L-leucylglycinamide” (J Med Chem, 1997).
Where a SMILES comes first, the peptide text is derived from it.

Legend:
[1] = target: D(2) dopamine receptor (Bos taurus) (UniProt P20288); experiment: Percentage of receptor in the low affinity form for the compound to Dopamine receptor D2 in absence of Gpp(NH)p; assay type: functional
Outline: (§1)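 Bovine striatal membranes (150-200 µg protein) were incubated with 0.2 nM [3H]spiroperidol and varying N-propylnorapomorphine, with or without 100 µM Gpp(NH)p and 100 nM peptidomimetic, plus 50 nM ketanserin, for 1 h at 22 °C, then GF/B filtered. Nonspecific binding was set with 1.0 µM (+)-butaclamol. A two-site fit gave high/low-affinity fractions; Ki values came via Cheng-Prusoff. Mean ± SEM of 3-4 experiments.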

[2] = target: D(2) dopamine receptor (Bos taurus) (UniProt P20288); experiment: Percentage of receptor in the low affinity form for the compound to Dopamine receptor D2 in presence of Gpp(NH)p; assay type: functional; outline: as §1
[3] = target: D(2) dopamine receptor (Bos taurus) (UniProt P20288); experiment: Percentage of receptor in the high affinity form for the compound to Dopamine receptor D2 in absence of Gpp(NH)p; assay type: functional; outline: as §1
[4] = target: D(2) dopamine receptor (Bos taurus) (UniProt P20288); experiment: Percentage of receptor in the high affinity form for the compound to Dopamine receptor D2 in presence of Gpp(NH)p; assay type: functional; outline: as §1
[5] = target: D(2) dopamine receptor (Bos taurus) (UniProt P20288); experiment: Percentage of receptor in the high affinity form for the compound to Dopamine receptor D2 in presence of Gpp(NH)p (pre treated with 1 uM); assay type: functional
[6] = target: D(2) dopamine receptor (Bos taurus) (UniProt P20288); experiment: Percentage of receptor in the low affinity form for the compound in absence of Gpp(NH)p (Pre treated with 1 uM) to Dopamine receptor D2
[7] = target: D(2) dopamine receptor (Bos taurus) (UniProt P20288); experiment: Percentage of receptor in the low affinity form for the compound to Dopamine receptor D2 in presence of Gpp(NH)p (pre treated with 1 uM)
[8] = target: D(2) dopamine receptor (Bos taurus) (UniProt P20288); experiment: Percentage of receptor in the high affinity form for the compound in absence of Gpp(NH)p (Pre treated with 1 uM) to Dopamine receptor D2

D(2) dopamine receptor (Bos taurus), sequence (P20288 whole entry): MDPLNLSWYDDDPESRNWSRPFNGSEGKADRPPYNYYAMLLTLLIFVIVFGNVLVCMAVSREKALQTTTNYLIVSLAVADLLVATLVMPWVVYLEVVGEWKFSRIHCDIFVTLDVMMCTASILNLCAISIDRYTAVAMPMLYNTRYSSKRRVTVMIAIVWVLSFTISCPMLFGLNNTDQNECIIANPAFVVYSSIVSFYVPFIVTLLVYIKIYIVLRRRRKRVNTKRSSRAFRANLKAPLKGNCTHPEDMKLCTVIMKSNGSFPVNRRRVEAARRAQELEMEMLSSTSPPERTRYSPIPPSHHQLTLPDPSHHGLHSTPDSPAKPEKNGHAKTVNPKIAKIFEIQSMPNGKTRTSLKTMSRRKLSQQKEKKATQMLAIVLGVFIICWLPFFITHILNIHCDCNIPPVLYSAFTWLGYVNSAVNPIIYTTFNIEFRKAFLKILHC

RL [1] | RL [2] | RH [3] | RH [4] | RH [5] | RL [6] | RL [7] | RH [8] | SMILES
43.8% | 81.2% | 56.2% | 18.8% | – | – | – | – | CC(C)C[C@@H](C(=O)NCC(N)=O)N1CC(=O)N2CCC[C@H]2C1=O
55% | 78% | 46% | 22% | – | – | – | – | NC(=O)CN1CC[C@@H](N2CC(=O)N3CCC[C@H]3C2=O)C1=O
51% | 82% | 49% | 19% | 32% | 41% | 72% | 61% | CC(C)C[C@H](NC(=O)[C@@H]1CCCN1)C(=O)NCC(N)=O (H-Pro-Leu-Gly-NH2)
51% | 81.5% | 49% | 18.5% | – | – | – | – | NC(=O)[C@H]1CS[C@@H]2C[C@@H](N3CC(=O)N4CCC[C@H]4C3=O)C(=O)N12
